MT stabilizer – microtubule stabilization, imaging screen; HeLa tubulin immunostaining HCS, 24 h; share of cells brighter than vehicle mean+2SD; % tubulin-high responders, % at 10 µM; 200,000 compounds, 0.83% hits; AID 2205;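 active means plate Z-score above 3 for both tubulin-high and condensed-nucleus cell shares, with cell loss under 80%, at 10 µM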;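 further: anti alpha tubulin signal scored within the nucleus-defined area of each cell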
bCat nuc transl – beta-catenin nuclear translocation modulation; 190,000 compounds, 0.3% hits; HeLa beta-catenin nuclear translocation, immunofluorescence imaging; nuclear translocation activity, % at 5 µM;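 active means nuclear translocation activity above 50% at 5 µM, with a well cell count of 50 or more; inconclusive means wells under 50 cells across six images, flagged as toxic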;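 further: per-cell ratio of nuclear to cytoplasmic median beta-catenin stain intensity; plate controls were DMSO negative control for no effect and GSK-3 inhibitor IX positive control for full effect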
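System: HeLa cells, endogenous beta-catenin; compound dosing: 5 µM primary single dose, 0.1% DMSO, 0.02–20 µM confirmation series; incubation: 24 h compound exposure at 37°C, 5% CO2; signal: beta-catenin immunofluorescence imaging with DAPI; evaluation: % activation, nuclear-to-cytoplasmic median beta-catenin signal ratio per cell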
WT yeast gro inh – growth inhibition of WT yeast, mitochondrial fusion screen | mitochondrial fusion phenotypic screen, WT strain | inhibition, % at 10 µM | 190,000 compounds, 2.1% hits | AID 1362; in the data active means inhibition above about 58%; tested in S. cerevisiae
Cl transport mod – modulators of human KCC2 chloride dependent transport; KCC2 cells, thallium flux FluoZin-2 fluorescence; B-score of Tl+ flux slope (higher = more flux/activation; lower = inhibition) at 10 µM; 190,000 compounds, 2.2% hits;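 active means thallium flux slope and its plate-corrected score both differing from the plate sample mean at a set confidence after two filtering rounds, in either direction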;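 further: slope of fluorescence scaled to starting intensity during 10 to 20 s after thallium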
Target sequence (Q9H2X9 whole entry, looked up): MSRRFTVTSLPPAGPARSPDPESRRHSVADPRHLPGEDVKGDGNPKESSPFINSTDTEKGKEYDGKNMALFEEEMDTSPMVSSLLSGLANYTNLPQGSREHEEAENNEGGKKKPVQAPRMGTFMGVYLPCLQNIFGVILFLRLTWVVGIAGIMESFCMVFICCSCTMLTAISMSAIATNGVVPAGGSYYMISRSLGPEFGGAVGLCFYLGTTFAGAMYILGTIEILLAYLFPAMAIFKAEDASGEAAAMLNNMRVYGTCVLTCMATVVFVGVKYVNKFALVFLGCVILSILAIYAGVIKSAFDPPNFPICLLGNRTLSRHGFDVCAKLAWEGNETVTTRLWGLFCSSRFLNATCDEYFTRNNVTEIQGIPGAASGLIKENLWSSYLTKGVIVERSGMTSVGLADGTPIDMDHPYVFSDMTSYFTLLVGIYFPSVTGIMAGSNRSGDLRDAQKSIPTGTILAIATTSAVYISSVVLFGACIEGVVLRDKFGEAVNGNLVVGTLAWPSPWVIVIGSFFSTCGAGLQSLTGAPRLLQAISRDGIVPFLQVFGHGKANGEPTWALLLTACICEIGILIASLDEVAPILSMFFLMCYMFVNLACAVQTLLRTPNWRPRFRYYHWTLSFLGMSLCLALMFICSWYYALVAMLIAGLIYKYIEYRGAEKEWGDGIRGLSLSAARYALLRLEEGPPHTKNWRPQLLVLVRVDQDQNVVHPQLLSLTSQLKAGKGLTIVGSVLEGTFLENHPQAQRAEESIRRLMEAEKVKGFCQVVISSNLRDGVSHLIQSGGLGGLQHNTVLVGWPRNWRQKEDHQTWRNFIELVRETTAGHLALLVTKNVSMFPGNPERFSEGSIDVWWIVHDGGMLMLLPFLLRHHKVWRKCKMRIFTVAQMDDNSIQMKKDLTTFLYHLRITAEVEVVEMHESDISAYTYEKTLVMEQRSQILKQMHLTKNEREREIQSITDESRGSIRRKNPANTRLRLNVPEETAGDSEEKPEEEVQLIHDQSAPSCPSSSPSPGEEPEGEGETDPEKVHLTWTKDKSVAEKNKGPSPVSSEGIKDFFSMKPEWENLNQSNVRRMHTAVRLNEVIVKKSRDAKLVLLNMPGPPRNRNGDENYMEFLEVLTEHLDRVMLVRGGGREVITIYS
Pf gametocyte – P. falciparum stage V gametocyte viability inhibition; P. falciparum stage V gametocytes, ATP luminescence, 24 h; 150,000 compounds, 0.065% hits; AID 743093; inhibition, % at 10.9 µM;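 active means inhibition above the mean plus 3 SD of compounds within the control limits, set per campaign, cut at about 38% in these data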;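 further: 0% = DMSO wells and 100% = medium only without gametocytes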
KCC2 secondary – KCC2 (human) modulation, secondary assay | shares compounds with Cl transport mod | HEK293-KCC2, thallium flux, FluoZin2 fluorescence; hits give high values | normalised thallium flux (F/F0 slope) at 10 µM | 3,700 compounds, 15% hits | AID 1713;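 active means thallium flux slope above the same plate's solvent-only control mean plus 3 SD; inconclusive means the two replicate wells disagree; inactive means no significant difference from solvent-only control wells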
KCC2 bumet counter – thallium flux despite bumetanide block in KCC2 cells, secondary assay 3. shares compounds with Cl transport mod. HEK293-KCC2 + bumetanide/ouabain, thallium flux FluoZin2; hits give high values. normalized thallium flux at 10 µM. 3,700 compounds, 49% hits. AID 1714;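 active means thallium entry rate above the same plate's blocked-transporter control wells by more than 3 SD; inconclusive means the two repeat wells disagree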;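 further: raw slope of fluorescence over initial fluorescence between 10 and 20 s after thallium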
KCC2 secondary2 – confirmation of human KCC2 transport modulators | normalized thallium flux at 10 µM | shares compounds with Cl transport mod | AID 1715 | HEK293-KCC2, thallium flux FluoZin2 fluorescence; actives lie on both sides; F/F0 rise rate, 10–20 s post-thallium | 3,700 compounds, 23% hits;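 active means thallium flux slope more than 3 SD above or below the plate's solvent-only control mean, mostly below; inconclusive means the two repeat wells disagreed; inactive means no significant shift from solvent-only controls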;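 further: raw slope with 0.1% DMSO as baseline and bumetanide as block control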
HEK counter1 – acts in parental HEK cells, KCC2 counter-screen | shares compounds with Cl transport mod | HEK293 parental cells, thallium flux FluoZin2, ouabain; baseline-ratio fluorescence slope, 10–20 s after thallium | thallium flux rate (normalised fluorescence) at 10 µM | 3,700 compounds, 46% hits;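 active means thallium flux rate significantly above the same plate's solvent-only control wells, beyond their mean plus 3 SD; inconclusive means the two replicate wells gave conflicting results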
KCC2 ouabain – confirmation of human KCC2 modulators with ouabain; shares compounds with Cl transport mod; 3,700 compounds, 48% hits; AID 1717; raw Tl+ flux slope (below DMSO = inhibition, above = activation) at 10 µM; HEK293-KCC2, thallium flux FluoZin2 fluorescence; bidirectional: low = inhibitor, high = activator;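 active means thallium flux slope beyond 3 SD from same-plate DMSO control mean in most replicates, usually higher, sometimes lower; inconclusive means repeat tests gave conflicting results; inactive means no significant difference from controls in most replicates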;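 further: slope of initial-normalized fluorescence between seconds 10 and 20 after thallium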
HEK counter2 – counter-screen for KCC2 modulators: effect in parental HEK293 cells; shares compounds with Cl transport mod; thallium flux FluoZin-2 fluorescence slope; thallium flux slope at 10 µM; 3,700 compounds, 33% hits;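 active means thallium flux slope above the same plate's solvent-control mean plus 3 SD in both duplicate wells; inconclusive means duplicate wells that disagreed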;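 further: run without ouabain in cells lacking the KCC2 cotransporter; slope of fluorescence scaled to its starting value between 10 and 20 s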
Numbers without * were called inactive; ? = inconclusive; / = not tested or not shown. This is a sample that favours compounds with a hit; in the whole collection about 4% have one here.

SMILES	MT stabilizer	bCat nuc transl	WT yeast gro inh	Cl transport mod	Pf gametocyte	KCC2 secondary	KCC2 bumet counter	KCC2 secondary2	HEK counter1	KCC2 ouabain	HEK counter2
CC(=O)Nc1nc(=S)ss1	3	/	15	/	/	/	/	/	/	/	/
COC(=O)CS(=O)(=O)c1ccsc1C(=O)Nc1ccc(F)c(F)c1	3	0	-31	-0.00083	3	/	/	/	/	/	/
COCC(C)n1c(C)cc(C(=O)CSc2ccc(NC(C)=O)cc2)c1C (stereo not given)	1	-1	-15	-5.8*	-7	0.0082	0.0056	0.035	0.0079	0.02	0.012
CCCCOn1c(C)c(C(=O)OCC)c2c3no[n+]([O-])c3ccc21	6	/	1	-0.31	/	/	/	/	/	/	/
COc1ccc2[nH]cc(CCNC(=O)c3ccc4ccccc4n3)c2c1	/	/	/	/	-3	/	/	/	/	/	/
Fc1ccccc1CSc1nncn1NC/C=C/c1ccccc1	3	/	9	-4.8*	/	0.0073	0.0086*	?	0.0075	0.017	0.011
CCCCOC(=O)c1nc(Cl)c(Cl)c(N)c1Cl	4	3	-7	0.21	1	/	/	/	/	/	/
COc1cccc2cc(-c3cn4ccc(C)cc4n3)c(=O)oc12	2	/	/	-1.3	-7	/	/	/	/	/	/
COC(=O)c1ccc(CSc2nc3ccccc3c(=O)n2CC(C)C)o1	2	2	58*	7.6*	15	0.0074	0.018*	0.035	0.017*	?	0.017*
COc1ccc(C(C2C(=O)CC(C)(C)CC2=O)C2C(=O)CC(C)(C)CC2=O)cc1	/	1	/	-0.00079	2	/	/	/	/	/	/
CC(C)n1nnnc1-c1cccc(Cl)c1	2	-1	-5	0.98	23	/	/	/	/	/	/
CN(NS(=O)(=O)c1ccc(Cl)cc1)c1nc(C(F)(F)F)nc2ccccc12	5	-2	54	-2.9*	/	0.0065	0.0055	0.029	?	0.018	0.01
CCOc1ccc2nc(NC(=O)CSc3nc(-c4ccccc4)c(C#N)c(=O)[nH]3)sc2c1	6	-1	5	-3.2*	9	0.0092	?	0.035	0.0053*	0.021	0.0092
Cc1cccc(C(=O)N/N=C/c2ccc3c(c2)OCO3)n1	4	/	-5	0.68	-7	/	/	/	/	/	/
CCOC(=O)c1c(O)c2c([nH]c1=O)CCCC2	1	0	4	/	-43	/	/	/	/	/	/
NC(=S)N=Nc1c(O)n(CCCl)c2ccc(Cl)cc12	4	0	-18	16*	-4	0.0075	0.041*	?	0.036*	0.047*	0.024*
COc1ccc(-c2cc(C(=O)OCC(=O)c3c(N)n(C)c(=O)n(C)c3=O)c3ccccc3n2)cc1	12	0	9	-4.8*	/	0.0087	0.0058	0.029	0.0071	0.021	?
COc1ccc(C2c3c(oc4ccc(Cl)cc4c3=O)C(=O)N2CCN2CCOCC2)cc1 (stereo not given)	/	0	/	2.3	-4	/	/	/	/	/	/
CCCc1n[nH]c(=S)n1Cc1ccco1	/	0	/	1.7	26	/	/	/	/	/	/
CSc1ccccc1NC(=O)CN(C1CCCCC1)S(C)(=O)=O	1	/	-8	1.1	-3	/	/	/	/	/	/
N#Cc1cc2c([nH]c1=S)CCCCCC2	3	-2	3	6.4*	/	0.013*	0.022*	0.03	0.013*	?	?
Cc1ccc(C(=S)N2CCN(Cc3ccccc3)CC2)cc1	5	-4	22	-3.3*	-16	?	0.0064	0.031	0.0076	0.015*	0.011
Cn1ccnc1/C(=N\NC(=O)c1ccccc1)c1cccc([N+](=O)[O-])c1	4	-2	-5	-0.88	6	/	/	/	/	/	/
N#Cc1cc([N+](=O)[O-])ccc1NCCN1CCOCC1	2	1	-21	1.1	-12	/	/	/	/	/	/
Clc1ccc(-c2nnc3sc(-c4ccc(Br)o4)nn23)c(Cl)c1	2	3	-12	-0.51	/	/	/	/	/	/	/
SMILES	MT stabilizer	bCat nuc transl	WT yeast gro inh	Cl transport mod	Pf gametocyte	KCC2 secondary	KCC2 bumet counter	KCC2 secondary2	HEK counter1	KCC2 ouabain	HEK counter2
Cc1ccc(S(=O)(=O)N2CCN(CC(=O)Nc3ccc4c(c3)CCC4)CC2)cc1C	3	-2	33	-0.43	-9	/	/	/	/	/	/
CN1CCN(CCCNC(=O)c2ccc(/C=C3\Sc4ccccc4N(Cc4ccc(F)cc4)C3=O)cc2)CC1	2	4	9	2.7*	5	0.0089	0.0051	0.033	0.0077	0.019	0.012
CS/C(=C\[N+](=O)[O-])Nc1ccc(OC(F)(F)F)cc1	3	-1	-2	-4.2*	5	0.0076	?	0.025*	?	0.014*	0.012
COc1ccc(C(=O)NCc2nnc(SCC(=O)N3CCCc4ccccc43)o2)cc1OC	3	1	-12	0.039	11	/	/	/	/	/	/
O=C(Cc1ccc(F)cc1)N/N=C/c1ccccn1	6	1	-6	1.1	/	/	/	/	/	/	/
CCOCCCn1c(=S)[nH]c2ncccc2c1=O	5	-2	14	5.3*	-23	0.0064	0.017*	0.037	0.018*	?	0.021*
CC(C)(C)C(=O)Nc1nc2c(s1)CN(Cc1ccccc1)CC2	2	-1	20	0.00075	/	/	/	/	/	/	/
CCCCn1c(CNC(=O)C23CC4CC(CC(C4)C2)C3)nnc1SC(C)CC (stereo not given)	4	0	21	-0.27	/	/	/	/	/	/	/
Nc1ccc2c(c1)ncn2CCCn1cnc2cc(N)ccc21	3	1	-3	/	-52	0.0075	0.0046	?	0.0075	0.018	0.011
O=C(NCc1cccnc1)c1ccc(-c2ccc(Cl)cc2)o1	3	1	4	/	-16	/	/	/	/	/	/
COc1ccc(S(=O)(=O)Nc2ccc3ccccc3c2)cc1C	4	/	79	0.37	/	/	/	/	/	/	/
CC(=O)Nc1ccc(NC(=O)c2cc([N+](=O)[O-])cc([N+](=O)[O-])c2)cc1	/	/	/	/	-14	/	/	/	/	/	/
CCOC(=O)c1sc(N2N=C(C)C(N=Nc3cccc(C)c3)C2=O)nc1C (stereo not given)	/	0	/	22*	-27	0.0067	0.026*	0.038*	0.016*	0.035*	0.019*
O=C(CCCNC(=O)/C(=C/c1ccc(F)cc1)NC(=O)c1ccccc1)OCc1ccccc1	7	-3	4	-3.2*	-10	0.0075	0.0043	0.034	0.0067	0.018*	0.01

Assay outcomes from PubChem.
